# Laboratory results reported in article PMC5352984 (Journal of medicinal chemistry, 2017).
# Tests used:
# [1] = tested on: GLP; settings: cited from earlier work
# [2] = tested on: 29 PKMTs, PRMTs, DNMTs, and RNMTs; assay: Selectivity assays against a methyltransferase panel; format: biochemical
# Procedure, shortened: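 Quenched with 7.5 M guanidine HCl, diluted in 20 mM Tris pH 8.0, FlashPlate counted after 1 h. DOT1L, ASH1L, DNMT3A/3L, DNMT3B/3L: 1 h RT, TCA filter capture, washes, scintillation count. No-compound = 100%, no-enzyme = 0%.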
# [3] = target: T1, G9a (Homo sapiens, UniProt Q96KQ7); assay: G9a scintillation proximity methyltransferase assay; format: biochemical; settings: ratio of IC50 versus compound 14
# T1 sequence (Q96KQ7 1-1210): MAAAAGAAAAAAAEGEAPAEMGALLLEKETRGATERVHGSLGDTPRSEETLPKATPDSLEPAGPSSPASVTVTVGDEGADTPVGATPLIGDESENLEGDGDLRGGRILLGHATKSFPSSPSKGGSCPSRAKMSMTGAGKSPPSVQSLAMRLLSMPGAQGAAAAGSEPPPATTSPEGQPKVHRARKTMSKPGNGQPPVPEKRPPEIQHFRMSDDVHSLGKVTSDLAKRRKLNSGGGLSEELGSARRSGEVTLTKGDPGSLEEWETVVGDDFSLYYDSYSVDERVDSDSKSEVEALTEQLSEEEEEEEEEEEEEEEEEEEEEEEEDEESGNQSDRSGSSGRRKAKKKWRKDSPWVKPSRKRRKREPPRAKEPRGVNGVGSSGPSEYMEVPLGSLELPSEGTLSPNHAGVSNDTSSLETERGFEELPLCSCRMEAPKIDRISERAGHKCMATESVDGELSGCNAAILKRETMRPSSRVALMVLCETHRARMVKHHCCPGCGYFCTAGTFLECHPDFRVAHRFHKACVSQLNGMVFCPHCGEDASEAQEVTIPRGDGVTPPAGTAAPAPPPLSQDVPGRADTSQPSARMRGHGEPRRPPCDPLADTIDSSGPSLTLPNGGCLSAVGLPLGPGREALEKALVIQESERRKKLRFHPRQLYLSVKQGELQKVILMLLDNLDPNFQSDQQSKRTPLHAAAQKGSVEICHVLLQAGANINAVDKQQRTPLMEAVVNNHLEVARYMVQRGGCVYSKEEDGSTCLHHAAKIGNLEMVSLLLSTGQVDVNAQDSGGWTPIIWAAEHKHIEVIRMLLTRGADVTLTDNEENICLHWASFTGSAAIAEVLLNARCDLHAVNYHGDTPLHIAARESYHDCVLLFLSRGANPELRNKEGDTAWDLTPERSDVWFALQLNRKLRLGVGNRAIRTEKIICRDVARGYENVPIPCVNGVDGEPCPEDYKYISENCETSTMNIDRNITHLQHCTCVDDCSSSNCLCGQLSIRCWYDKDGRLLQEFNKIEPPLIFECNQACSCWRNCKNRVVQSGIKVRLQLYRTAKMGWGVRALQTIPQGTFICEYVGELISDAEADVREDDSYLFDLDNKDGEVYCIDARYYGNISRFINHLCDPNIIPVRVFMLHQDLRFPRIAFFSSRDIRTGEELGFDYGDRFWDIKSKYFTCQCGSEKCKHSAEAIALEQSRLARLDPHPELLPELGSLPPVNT
structure (smiles),measurement,setting,value
COc1cc2nc(N3CCCN(C)CC3)nc(NC3CCN(Cc4ccccc4)CC3)c2cc1OC [Compound 1],selectivity for GLP over G9a,[1],3–5 fold
"COc1cc2nc(N3CCOCC3)nc(NC3CCN(C)CC3)c2cc1OC [Compound 4, 6,7-Dimethoxy-N-(1-methylpiperidin-4-yl)-2-morpholinoquinazolin-4-amine]",inhibition of 29 methyltransferases,[2]; compound at 10 μM,did not inhibit
"COc1cc2nc(N3CCCN(C)CC3)nc(NC3CCN(C)CC3)c2cc1OC [Compound 15, 6,7-Dimethoxy-2-(4-methyl-1,4-diazepan-1-yl)-N-(1-methylpiperidin-4-yl)quinazolin-4-amine]",potency increase for G9a compared with 14,[3],21 fold
"CCCCCCNc1nc(NC2CCN(C)CC2)c2cc(OC)c(OC)cc2n1 [Compound 18, N^2-Hexyl-6,7-dimethoxy-N^4-(1-methylpiperidin-4-yl)quinazoline-2,4-diamine]",inhibition of 29 methyltransferases,[2]; compound at 1 μM,did not inhibit
